Among the data in PubChem BioAssay AID743243 (The Scripps Research Institute Molecular Screening Center, 2013) are IC50 values, retold here.

Activity calls are given as the source filed them.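 How the source made its calls: active means IC50 of 10 µM or lower; inactive means IC50 above 10 µM.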

In general, IC50 refers to the concentration needed to halve the response being measured.

For the assay, the target named is ADP-ribosylation factor GTPase-activating protein 1 (Rattus norvegicus) (UniProt Q62848). As to the kind of experiment: IC50 of ARFGAP1-driven ARF1 GTPase inhibition – biochemical, fluorescence polarization, round 000, late-stage follow-up (AID 743243). Conditions: ARFGAP1-stimulated ARF1 GTP hydrolysis, GDP fluorescence polarization. The procedure, abridged: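 Assay system: purified His6-tagged rat Arfgap1 GAP domain (residues 1-136) / Dosing: triplicate series, top 165 µM / Replicates: each compound dose series run in triplicate / Schedule: 20 min enzyme-compound preincubation, then 120 min GTPase reaction, 25 °C / Measured by: FP GDP tracer-antibody displacement, 620/688 nm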
Sequence of ADP-ribosylation factor GTPase-activating protein 1 (Rattus norvegicus) (Q62848 1-136 limits assumed): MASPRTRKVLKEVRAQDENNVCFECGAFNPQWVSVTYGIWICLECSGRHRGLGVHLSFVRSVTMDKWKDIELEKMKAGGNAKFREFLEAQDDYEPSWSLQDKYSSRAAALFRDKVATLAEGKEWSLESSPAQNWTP

Turning to `Fc1cccc(-c2nnn3c2nc(NCc2ccc4c(c2)OCO4)c2ccccc23)c1`, the IC50 is > 165 µM (inactive).

Regarding `O=C(NCCc1nc2ccccc2[nH]1)c1ccc2c(c1)C(=O)N(c1ccc(F)cc1)C2=O`, the IC50 is > 165 µM (inactive).

Regarding `O=C(COC(=O)c1ccc2c(c1)C(=O)N(c1ccccc1Cl)C2=O)c1ccc(Br)cc1`, the IC50 was > 165 µM (inactive).

On to `NS(=O)(=O)c1ccc(CCNc2nc3c(-c4cccc(Cl)c4)nnn3c3ccccc23)cc1`, for which the IC50 result is “inactive”.

Take `Cc1cccc(-c2nnn3c2nc(NCCc2ccc(S(N)(=O)=O)cc2)c2ccc(Cl)cc23)c1`: the IC50 entry was “inactive”.

As for `O=C(NCC1CCCO1)c1ccc2c(c1)C(=O)N(c1ccccc1-c1ccccc1)C2=O` (stereo not drawn), the IC50 was > 165 µM (inactive).

For the compound `O=C1c2ccc(Oc3ccc(Br)cc3)cc2C(=O)N1c1cccc2ncccc12`, the IC50 entry is “inactive”.

Turning to `CCOCCCNC(=O)c1ccc2c(c1)C(=O)N(c1ccc(Cn3cncn3)cc1)C2=O`, the IC50 was > 165 µM (inactive).

`O=C(NC1CCCCC1)c1ccc2c(c1)C(=O)N(c1ccccc1-c1ccccc1)C2=O`: the IC50 was > 165 µM (inactive).

As for `COc1cccc(C(=O)COC(=O)c2ccc3c(c2)C(=O)N(c2cccc(C(F)(F)F)c2)C3=O)c1`, the IC50 was > 165 µM (inactive).

`COc1ccccc1N1C(=O)c2ccc(C(=O)OCC(=O)c3ccc(Br)cc3)cc2C1=O`: the IC50 was > 165 µM (inactive).

As to `Cc1ccc(C(=O)COC(=O)c2ccc3c(c2)C(=O)N(c2cccc4ccccc24)C3=O)cc1`, the IC50 was > 165 µM (inactive).

As for `Fc1cccc(-c2nnn3c2nc(NCCc2ccccc2)c2ccccc23)c1`, the IC50 is > 165 µM (inactive).

For `NS(=O)(=O)c1ccc(CCNc2nc3c(-c4ccc(Cl)cc4)nnn3c3ccccc23)cc1`, the IC50 entry is “inactive”.

Regarding `NS(=O)(=O)c1ccc(CCNc2nc3c(-c4cccc(F)c4)nnn3c3ccccc23)cc1`, the IC50 result is “inactive”.

Consider `O=C(COC(=O)c1ccc2c(c1)C(=O)N(c1cccc(Cl)c1Cl)C2=O)c1ccccc1`, for which the IC50 was > 165 µM (inactive).

Take `Fc1cccc(-c2nnn3c2nc(NCCc2ccc(Cl)cc2)c2ccccc23)c1`: the IC50 was > 165 µM (inactive).

As to `O=C(NCc1ccco1)c1ccc2c(c1)C(=O)N(c1ccc(C(=O)c3ccccc3)cc1)C2=O`, the IC50 is > 165 µM (inactive).

As for `COc1ccc(CCNc2nc3c(-c4cccc(F)c4)nnn3c3cc(Cl)ccc23)cc1OC`, the IC50 is > 165 µM (inactive).

`COc1ccccc1Oc1ccc2c(c1)C(=O)N(c1cccc3ncccc13)C2=O`: the IC50 was > 165 µM (inactive).

On to `Cc1cccc(-c2nnn3c2nc(NCCc2ccc(S(N)(=O)=O)cc2)c2ccccc23)c1`, for which the IC50 result was “inactive”.

For `Cc1ccc(N2C(=O)c3ccc(C(=O)OCC(=O)C(C)(C)C)cc3C2=O)cc1`, the IC50 is > 165 µM (inactive).

`COc1cccc(C(=O)COC(=O)c2ccc3c(c2)C(=O)N(c2ccc(F)cc2)C3=O)c1`: the IC50 is > 165 µM (inactive).

In the case of `COc1ccc(CNc2nc3c(-c4cccc(F)c4)nnn3c3ccccc23)cc1`, the IC50 entry is “inactive”.

On to `O=C(COC(=O)c1ccc2c(c1)C(=O)N(c1cccc(Cl)c1Cl)C2=O)c1ccc(F)cc1`, for which the IC50 is > 165 µM (inactive).

In the case of `Cc1ccc(N2C(=O)c3ccc(C(=O)N4CCN(Cc5ccccc5)CC4)cc3C2=O)cc1`, the IC50 is > 165 µM (inactive).

For the compound `Cc1ccc(CNc2nc3c(-c4cccc(F)c4)nnn3c3cc(Cl)ccc23)cc1`, the IC50 was > 165 µM (inactive).

`CC(CNc1nc2c(-c3cccc(F)c3)nnn2c2ccccc12)c1ccccc1` (stereo not drawn): the IC50 was > 165 µM (inactive).

`Cc1ccc(C(=O)C(C)OC(=O)c2ccc3c(c2)C(=O)N(c2cccc(Cl)c2Cl)C3=O)cc1` (stereo not drawn): the IC50 is > 165 µM (inactive).

As for `O=C1c2ccccc2C(=O)N1c1cccc2ncccc12`, the IC50 is > 165 µM (inactive).

`CCCOC(=O)c1ccc2c(c1)C(=O)N(c1cccc3ccccc13)C2=O`: the IC50 was > 165 µM (inactive).

Turning to `Cc1cccc(N2C(=O)c3ccc(C(=O)NC4CCCCC4)cc3C2=O)c1C`, the IC50 is > 165 µM (inactive).

As for `Cc1cccc(Oc2ccc(N3C(=O)c4ccc(C(=O)OCC(=O)Nc5cccc(C)c5C)cc4C3=O)cc2)c1`, the IC50 is > 165 µM (inactive).

Turning to `Cc1ccc(N2C(=O)c3ccc(C(=O)N4c5ccccc5CC4C)cc3C2=O)cc1` (stereo not drawn), the IC50 is > 165 µM (inactive).

Turning to `O=C(COC(=O)c1ccc2c(c1)C(=O)N(c1cc(C(F)(F)F)ccc1Cl)C2=O)c1ccccc1`, the IC50 is > 165 µM (inactive).

Regarding `Cc1ccc(N2C(=O)c3ccc(C(=O)OCC(=O)c4ccccc4)cc3C2=O)c(C)c1`, the IC50 was > 165 µM (inactive).

Consider `CC(C)(C)NC(=O)c1ccc2c(c1)C(=O)N(c1ccccc1-c1ccccc1)C2=O`, for which the IC50 was > 165 µM (inactive).

Turning to `O=C(NCC1CCCO1)c1ccc2c(c1)C(=O)N(c1cccc3ccccc13)C2=O` (stereo not drawn), the IC50 was > 165 µM (inactive).

As to `O=C(OCC(=O)c1cccs1)c1ccc2c(c1)C(=O)N(c1cccc3ccccc13)C2=O`, the IC50 was > 165 µM (inactive).

For the compound `O=C(COC(=O)c1ccc2c(c1)C(=O)N(c1cccc3ncccc13)C2=O)c1ccc(Cl)cc1`, the IC50 is 2.13 µM.

`O=C(COC(=O)c1ccc2c(c1)C(=O)N(c1cccc(C(F)(F)F)c1)C2=O)c1ccc(Cl)cc1`: the IC50 is > 165 µM (inactive).

Turning to `NS(=O)(=O)c1ccc(CCNc2nc3c(-c4cccc(C(F)(F)F)c4)nnn3c3ccccc23)cc1`, the IC50 is 6.9 µM.

`Fc1cccc(-c2nnn3c2nc(NCCc2ccccc2)c2ccc(Cl)cc23)c1`: the IC50 is > 165 µM (inactive).

`COc1ccc(CNc2nc3c(-c4cccc(F)c4)nnn3c3cc(Cl)ccc23)cc1`: the IC50 is > 165 µM (inactive).

As for `O=C1c2cc(Cl)c(Cl)cc2C(=O)N1c1cccc2ncccc12`, the IC50 was > 165 µM (inactive).

Consider `CC(C)CNC(=O)c1ccc2c(c1)C(=O)N(c1ccccc1-c1ccccc1)C2=O`, for which the IC50 was > 165 µM (inactive).

Regarding `Cc1ccc(C(=O)COC(=O)c2ccc3c(c2)C(=O)N(c2cccc4ncccc24)C3=O)cc1`, the IC50 is > 165 µM (inactive).

For the compound `Cc1ccc(Oc2ccc3c(c2)C(=O)N(c2cccc4ncccc24)C3=O)cc1C`, the IC50 is > 165 µM (inactive).
